Assay results from ChEMBL document CHEMBL1770084, “An inhibitor-like binding mode of a carbonic anhydrase activator within the active site of isoform II” (Bioorg Med Chem Lett, 2011).

What was measured:
[1] = target: Carbonic anhydrase 12 (Homo sapiens) (UniProt O43570); assay: Activation of human transmembrane carbonic anhydrase 12 preincubated for 15 mins by CO2 hydration stopped-flow assay
[2] = target: Carbonic anhydrase 9 (Homo sapiens) (UniProt Q16790); assay: Activation of human transmembrane carbonic anhydrase 9 preincubated for 15 mins by CO2 hydration stopped-flow assay
[3] = target: Carbonic anhydrase 7 (Homo sapiens) (UniProt P43166); assay: Activation of human cytosolic carbonic anhydrase 7 preincubated for 15 mins by CO2 hydration stopped-flow assay
[4] = target: Carbonic anhydrase 1 (Homo sapiens) (UniProt P00915); assay: Activation of human cytosolic carbonic anhydrase 1 preincubated for 15 mins by CO2 hydration stopped-flow assay
[5] = target: Carbonic anhydrase 2 (Homo sapiens) (UniProt P00918); assay: Activation of human cytosolic carbonic anhydrase 2 preincubated for 15 mins by CO2 hydration stopped-flow assay
[6] = target: Carbonic anhydrase 14 (Homo sapiens) (UniProt Q9ULX7); assay: Activation of human transmembrane carbonic anhydrase 14 preincubated for 15 mins by CO2 hydration stopped-flow assay
[7] = target: Carbonic anhydrase 9 (Homo sapiens) (UniProt Q16790); assay: Binding affinity to human transmembrane carbonic anhydrase 9
[8] = target: Carbonic anhydrase 12 (Homo sapiens) (UniProt O43570); assay: Binding affinity to human transmembrane carbonic anhydrase 12
[9] = target: Carbonic anhydrase 14 (Homo sapiens) (UniProt Q9ULX7); assay: Binding affinity to human transmembrane carbonic anhydrase 14
[10] = target: Carbonic anhydrase 1 (Homo sapiens) (UniProt P00915); assay: Binding affinity to human cytosolic carbonic anhydrase 1
[11] = target: Carbonic anhydrase 2 (Homo sapiens) (UniProt P00918); assay: Binding affinity to human cytosolic carbonic anhydrase 2
[12] = target: Carbonic anhydrase 7 (Homo sapiens) (UniProt P43166); assay: Binding affinity to human cytosolic carbonic anhydrase 7
[13] = target: Carbonic anhydrase 2 (Homo sapiens) (UniProt P00918); assay: Activation of human carbonic anhydrase 2 activity at 20 uM after 15 mins by CO2 hydration stopped-flow assay relative to control
How it was run: (§1)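 hCA II (10 nM) held with test compound at 20 µM (stated as 20 lM in the footnote) for 15 min to 144 h before assay. Activity then read by stopped-flow CO2 hydrase assay. Values are % of initial enzyme activity with no test compound, which is set to 100%.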

[14] = target: Carbonic anhydrase 2 (Homo sapiens) (UniProt P00918); assay: Activation of human carbonic anhydrase 2 activity at 20 uM after 1 hr by CO2 hydration stopped-flow assay relative to control; how it was run: as §1
[15] = target: Carbonic anhydrase 2 (Homo sapiens) (UniProt P00918); assay: Activation of human carbonic anhydrase 2 activity at 20 uM after 12 hrs by CO2 hydration stopped-flow assay relative to control; how it was run: as §1
[16] = target: Carbonic anhydrase 2 (Homo sapiens) (UniProt P00918); assay: Activation of human carbonic anhydrase 2 activity at 20 uM after 24 hrs by CO2 hydration stopped-flow assay relative to control; how it was run: as §1
[17] = target: Carbonic anhydrase 2 (Homo sapiens) (UniProt P00918); assay: Activation of human carbonic anhydrase 2 activity at 20 uM after 36 hrs by CO2 hydration stopped-flow assay relative to control; how it was run: as §1
[18] = target: Carbonic anhydrase 2 (Homo sapiens) (UniProt P00918); assay: Inhibition of human carbonic anhydrase 2 activity at 20 uM after 48 hrs by CO2 hydration stopped-flow assay relative to control; how it was run: as §1
[19] = target: Carbonic anhydrase 2 (Homo sapiens) (UniProt P00918); assay: Inhibition of human carbonic anhydrase 2 activity at 20 uM after 72 hrs by CO2 hydration stopped-flow assay relative to control; how it was run: as §1
[20] = target: Carbonic anhydrase 2 (Homo sapiens) (UniProt P00918); assay: Inhibition of human carbonic anhydrase 2 activity at 20 uM after 96 hrs by CO2 hydration stopped-flow assay relative to control; how it was run: as §1
[21] = target: Carbonic anhydrase 2 (Homo sapiens) (UniProt P00918); assay: Inhibition of human carbonic anhydrase 2 activity at 20 uM after 144 hrs by CO2 hydration stopped-flow assay relative to control; how it was run: as §1

Carbonic anhydrase 12 (Homo sapiens), sequence (O43570 whole entry): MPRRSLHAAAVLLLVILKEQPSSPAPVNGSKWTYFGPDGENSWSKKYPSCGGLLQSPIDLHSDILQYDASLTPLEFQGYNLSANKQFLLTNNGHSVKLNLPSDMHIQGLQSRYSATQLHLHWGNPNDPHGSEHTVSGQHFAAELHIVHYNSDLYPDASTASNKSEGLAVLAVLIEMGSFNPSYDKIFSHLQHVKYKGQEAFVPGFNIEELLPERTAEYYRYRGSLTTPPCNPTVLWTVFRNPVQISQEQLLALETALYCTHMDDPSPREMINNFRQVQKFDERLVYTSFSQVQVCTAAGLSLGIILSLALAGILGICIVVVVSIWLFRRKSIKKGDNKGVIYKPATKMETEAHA
Carbonic anhydrase 7 (Homo sapiens), sequence (P43166 whole entry): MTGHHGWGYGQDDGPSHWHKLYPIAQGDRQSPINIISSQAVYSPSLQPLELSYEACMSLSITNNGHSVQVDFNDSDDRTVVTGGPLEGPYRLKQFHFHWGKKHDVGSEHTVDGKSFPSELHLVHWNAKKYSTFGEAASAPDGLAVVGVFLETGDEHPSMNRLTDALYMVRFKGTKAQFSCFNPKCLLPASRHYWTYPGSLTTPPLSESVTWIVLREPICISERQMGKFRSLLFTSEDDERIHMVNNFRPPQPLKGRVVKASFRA
Carbonic anhydrase 14 (Homo sapiens), sequence (Q9ULX7 whole entry): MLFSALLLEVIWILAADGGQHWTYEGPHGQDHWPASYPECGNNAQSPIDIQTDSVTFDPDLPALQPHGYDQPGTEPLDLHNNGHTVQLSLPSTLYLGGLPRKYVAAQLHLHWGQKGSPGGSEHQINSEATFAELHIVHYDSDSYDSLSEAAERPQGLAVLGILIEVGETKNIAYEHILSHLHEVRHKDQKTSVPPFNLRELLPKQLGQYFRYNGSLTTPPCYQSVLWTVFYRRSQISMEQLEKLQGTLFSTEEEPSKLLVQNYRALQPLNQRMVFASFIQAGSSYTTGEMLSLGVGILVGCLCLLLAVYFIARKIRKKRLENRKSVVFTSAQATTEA
Carbonic anhydrase 1 (Homo sapiens), sequence (P00915 2-261 limits assumed): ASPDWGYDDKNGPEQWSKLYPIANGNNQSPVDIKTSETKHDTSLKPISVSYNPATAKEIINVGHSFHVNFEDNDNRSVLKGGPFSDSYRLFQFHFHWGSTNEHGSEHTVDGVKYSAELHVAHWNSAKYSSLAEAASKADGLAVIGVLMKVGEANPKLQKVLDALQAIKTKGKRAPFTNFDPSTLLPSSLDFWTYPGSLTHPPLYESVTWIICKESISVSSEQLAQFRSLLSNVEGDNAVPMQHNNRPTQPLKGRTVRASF

Cc1cc(C)[n+](CCc2c[nH]cn2)c(C)c1
Ka [1]: 0.96 µM | Ka [2]: 0.76 µM | Ka [3]: 7.71 µM | Ka [4]: 3.15 µM | Ka [5]: 18 µM | Ka [6]: 0.08 µM | Activity [7]: 0.08 µM | Activity [8]: 0.08 µM | Activity [9]: 0.08 µM | Activity [10]: 3.15 µM | Activity [11]: 3.15 µM | Activity [12]: 3.15 µM | Activity [13]: 156% | Activity [14]: 153% | Activity [15]: 154% | Activity [16]: 149% | Activity [17]: 147% | inhibition [18]: 65% | inhibition [19]: 14% | inhibition [20]: 5% | inhibition [21]: 3%
